Results: ChEMBL document CHEMBL4831547, “DNDI-6148: A Novel Benzoxaborole Preclinical Candidate for the Treatment of Visceral Leishmaniasis” (J Med Chem, 2021)

What was measured:
[1] = Selectivity index, ratio of CC50 for human MRC5 cells to EC50 for Leishmania infantum MHOM/MA(BE)/67/ITMAP263; type: toxicity; conditions: read-out: Ratio CC50/EC50
[2] = Genotoxicity in Salmonella typhimurium TA98 over 1 to 1000 ug in absence of S9 fraction by Ames test; type: toxicity; conditions: salmonella enterica subsp. enterica serovar typhimurium, dose 1-1000 µg
In short: (§1)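 Mini-Ames reverse mutation screen in S. typhimurium TA98 and TA100, run with and without induced rat liver S9. Doses were 1.5, 4, 10, 25, 64, 160, 400 and 1000 μg per well. Positive controls were 2-aminoanthracene, 2-nitrofluorene and sodium azide; DMSO was the negative control.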

[3] = Drug metabolism in human liver microsomes at 10 uM incubated for 60 mins by LC-UV/MS analysis; type: ADME, Microsome; conditions: 1 h
[4] = Genotoxicity in Salmonella typhimurium TA100 over 1 to 1000 ug in absence of S9 fraction by Ames test; type: toxicity; conditions: salmonella enterica subsp. enterica serovar typhimurium, dose 1-1000 µg; in short: as §1
[5] = Genotoxicity in Salmonella typhimurium TA100 over 1 to 1000 ug in presence of S9 fraction by Ames test; type: toxicity, subcellular; conditions: salmonella enterica subsp. enterica serovar typhimurium, dose 1-1000 µg; in short: as §1
[6] = Drug metabolism in Sprague-Dawley rat liver microsomes at 10 uM incubated for 60 mins by LC-UV/MS analysis; type: ADME, Microsome; conditions: 1 h
In short: (§2)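 Incubated at 10 μM with liver microsomes (1 mg/mL) from Beagle dog or Sprague-Dawley rat for 60 min. Reactions were stopped by precipitation with formic acid/acetonitrile, and metabolites were identified by LC-UV-MSn (n = 1–2).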

[7] = Toxicity in Sprague-Dawley rat at 50 mg/kg administered daily for 14 days; type: organism-based; conditions: in vivo, 336 h, time 14 day
In short: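 Exploratory 14-day toxicology study with daily dosing in male and female Sprague-Dawley rats.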

[8] = Genotoxicity in Salmonella typhimurium TA98 over 1 to 1000 ug in presence of S9 fraction by Ames test; type: toxicity, subcellular; conditions: salmonella enterica subsp. enterica serovar typhimurium, dose 1-1000 µg; in short: as §1
[9] = Drug metabolism in dog liver microsomes at 10 uM incubated for 60 mins by LC-UV/MS analysis; type: ADME, Canis lupus familiaris, Microsome; conditions: 1 h; in short: as §2
[10] = Permeability of compound in dog MDCK-MDR1 cells at 2 uM after 150 min by LC-MS/MS analysis; type: ADME, cell-based, Canis lupus familiaris; conditions: mdck-mdr1, 2.5 h
In short: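 Bidirectional MDCK-MDR1 monolayer permeability. A→B and B→A transport was measured in triplicate over 150 min at 37 °C, 5% CO2, and quantified by LC-MS/MS as analyte/internal standard peak-area ratio.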

[11] = Clearance in human; type: ADME
[12] = Drug metabolism in rat assessed as M12 metabolite formation; type: ADME
[13] = Drug metabolism in mouse assessed as M12 metabolite formation; type: ADME
[14] = Drug metabolism in human assessed as M12 metabolite formation; type: ADME
[15] = Drug metabolism in dog assessed as M12 metabolite formation; type: ADME, Canis lupus familiaris
[16] = Drug metabolism in hamster assessed as M12 metabolite formation; type: ADME, Mesocricetus auratus

SMILES	selectivity ratio [1]	further results
Cc1c(C(=O)Nc2ccc3c(c2)B(O)OC3)nnn1-c1ccccc1	> 1.7	
O=C(Nc1ccc2c(c1)B(O)OC2)c1cn(-c2ccc(Cl)cc2)nc1C(F)(F)F	2	
Cc1c(C(=O)Nc2ccc3c(c2)B(O)OC3)cnn1CCC(F)(F)F	> 5	
Cc1cccc(-n2ncc(C(=O)Nc3ccc4c(c3)B(O)OC4)c2C)n1	25	
O=C(Nc1ccc2c(c1)B(O)OC2)c1cn(-c2ccccn2)nc1C(F)(F)F	1.6	
Cc1nn(CCC(F)(F)F)cc1C(=O)Nc1ccc2c(c1)B(O)OC2	> 11	
Cc1nn(C2CCC2)cc1C(=O)Nc1ccc2c(c1)B(O)OC2	> 4	
Cc1nn(-c2ccccn2)cc1C(=O)Nc1ccc2c(c1)B(O)OC2	> 11	
COc1ccccc1-n1cc(C(=O)Nc2ccc3c(c2)B(O)OC3)c(C)n1	7.3	
Cc1c(C(=O)Nc2ccc3c(c2)B(O)OC3)cnn1-c1ccccn1	15	
O=C(Nc1ccc2c(c1)B(O)OC2)c1cn(CC(F)(F)F)nc1C(F)(F)F	> 40	
CCCCCCCCCCCCCCCCOP(=O)([O-])OCC[N+](C)(C)C [MILTEFOSINE]	> 6.2	
O=C(Nc1ccc2c(c1)B(O)OC2)c1cn(C2CCC2)nc1C(F)(F)F	53	
Cc1c(C(=O)Nc2ccc3c(c2)B(O)OC3)nnn1-c1ccccn1	> 39	Activity [2]: Non-Toxic; Drug metabolism [3]: Metabolite_Notdetected; Activity [4]: Non-Toxic; Activity [5]: Non-Toxic; Drug metabolism [6]: Metabolite_Notdetected; Activity [7]: Non-Toxic; Activity [8]: Non-Toxic; Drug metabolism [9]: Metabolite_Notdetected; permeability [10]: Permeable; clearance [11]: 1 mL/min/kg
O=C(Nc1ccc2c(c1)B(O)OC2)c1cc(-c2ccccn2)n[nH]1	8	
O=C(Nc1ccc2c(c1)B(O)OC2)c1cn(C2CCOCC2)nc1C(F)(F)F	> 21	
Cc1cccc(-n2nnc(C(=O)Nc3ccc4c(c3)B(O)OC4)c2C)n1	> 10	
COc1cccc(-n2nnc(C(=O)Nc3ccc4c(c3)B(O)OC4)c2C)n1	> 80	
Cc1oc(C(=O)Nc2ccc3c(c2)B(O)OC3)cc1-c1ccccn1	18	
Cc1c(C(=O)Nc2ccc3c(c2)B(O)OC3)nnn1-c1cccnc1	> 1.8	
O=C(Nc1ccc2c(c1)B(O)OC2)c1nnc(-c2ccccn2)o1	> 32	
Cn1nc(-c2ccccn2)cc1C(=O)Nc1ccc2c(c1)B(O)OC2	> 2	
O=C(Nc1ccc2c(c1)B(O)OC2)c1cn(CCC(F)(F)F)nc1C(F)(F)F	38	
Cc1c(-c2ccccn2)coc1C(=O)Nc1ccc2c(c1)B(O)OC2	37	Drug metabolism [12]: Metabolite_Detected; Drug metabolism [13]: Metabolite_Detected; Drug metabolism [14]: Metabolite_Detected; Drug metabolism [15]: Metabolite_Detected; Drug metabolism [16]: Metabolite_Detected
O=C(Nc1ccc2c(c1)B(O)OC2)c1cn(-c2ccccn2)nn1	30	
Cc1c(-c2ccccn2)csc1C(=O)Nc1ccc2c(c1)B(O)OC2	4	
O=C(Nc1ccc2c(c1)B(O)OC2)c1ccc(F)cc1C(F)(F)F	> 24	
Cn1nc(C(=O)Nc2ccc3c(c2)B(O)OC3)cc1-c1ccccn1	31	
COc1cccc(-n2ncc(C(=O)Nc3ccc4c(c3)B(O)OC4)c2C)n1	31	
O=C(Nc1ccc2c(c1)B(O)OC2)c1cn(C(F)(F)F)nc1C(F)(F)F	> 31	
